The record followed here is the array DNA melting data of Ke et al. (doi:10.1101/2024.01.08.574731).

A short description of data set [1]: folding enthalpy; higher = less favourable; fluorescence melt of hairpins on a sequencing array, two-state fit. Conditions: sodium 0.088 M. In a few lines: (§1)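 Two-state fits, bootstrapped, provided melting temperature and folding enthalpy from Cy3 fluorescence normalised to pre-quench Cy3 and to control constructs. Library hairpins with annealed Cy3 and quencher oligos were imaged on a sequenced MiSeq flow cell in 50 mM Na-HEPES pH 8.0, 25 mM NaCl, at 2.5 °C intervals up to 60 °C. Four replicates were combined with inverse-variance weighting. A 9.35 °C upward shift was applied to fitted temperatures to match UV melts.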

A short description of data set [2]: melting temperature; fluorescence melt of hairpins on a sequencing array, two-state fit, raised by 9.35 °C to match UV melts. Conditions: sodium 0.088 M. In a few lines: as §1

As for GACACCGAAAGGTTAGTC ((((((....)))..))), in data set [1], the folding enthalpy is -20.4 kcal/mol. The Tm in data set [2] came out at 37.5 °C.

For the sequence GACACCGGAAACAGTGTC (((((.(....).))))), the folding enthalpy in data set [1] is -28.8 kcal/mol. The Tm in data set [2] was found to be 44.3 °C.

For GACACGCCGAAAGGCGTC (((..(((....)))))), the folding enthalpy in data set [1] is -6.56 kcal/mol. In addition, the Tm in data set [2] came to 33.8 °C.

Regarding GACACTGGAAACAATGTC ((((.((....)).)))), in data set [1], the folding enthalpy is -33.6 kcal/mol. In data set [2], the Tm turned out to be 31.9 °C.

With GACACTGGAAACAGTGTC (((((((....))))))), in data set [1], the folding enthalpy is -37 kcal/mol. Moreover, in data set [2], the Tm is 66 °C.

GACACTGGAAACGGTGTC (((((.(....).))))): the folding enthalpy in data set [1] is -38.8 kcal/mol. In addition, in data set [2], the Tm turned out to be 52.9 °C.

Take GACAGACGAAAGTCGGTC (((.(((....))).))): the folding enthalpy in data set [1] is -36.2 kcal/mol. Also, the Tm in data set [2] was determined as 59.6 °C.

In the case of GACAGAGCGAAAGCTGTC (((..(((....)))))), the folding enthalpy in data set [1] is -18.3 kcal/mol. Moreover, the Tm in data set [2] came to 46.7 °C.

Take GACAGCGAAAGCTAAGTC ((((((....)))..))): the folding enthalpy in data set [1] was -17.5 kcal/mol. In addition, the Tm in data set [2] worked out at 38.2 °C.

As for GACAGCGAAAGCTATGTC ((((((....)))..))), the folding enthalpy in data set [1] was -19.1 kcal/mol. Further, in data set [2], the Tm stood at 43.5 °C.

Consider GACAGCGGAAACGCTACC (..((((....))))..), for which, in data set [1], the folding enthalpy was -11.1 kcal/mol. Also, the Tm in data set [2] amounted to 24.2 °C.

Turning to GACAGGCCGAAAGGCGTC (((..(((....)))))), the folding enthalpy in data set [1] is -14.9 kcal/mol. Besides, in data set [2], the Tm is 47.7 °C.

Turning to GACAGGGGAAACCCCGTC (((.(((....))).))), the folding enthalpy in data set [1] is -24.6 kcal/mol. Also, in data set [2], the Tm came out at 50.3 °C.

Take GACAGGGGAAACCTTGTC ((((.((....)).)))): the folding enthalpy in data set [1] was -32.4 kcal/mol. In addition, in data set [2], the Tm was 45.2 °C.

Turning to GACAGTGGAAACACTGTC (((((((....))))))), in data set [1], the folding enthalpy is -39.5 kcal/mol. Further, the Tm in data set [2] worked out at 60.8 °C.

Turning to GACAGTGGAAACGCTGTC (((((.(....).))))), the folding enthalpy in data set [1] is -40.9 kcal/mol. For the same sequence, in data set [2], the Tm amounted to 52.1 °C.

Take GACATACGAAAGTAGTC (((.(((....)))))): the folding enthalpy in data set [1] was -22.2 kcal/mol. Also, the Tm in data set [2] came to 41.5 °C.

On to GACATAGGAAACTATGCC (.(((((....))))).), for which the folding enthalpy in data set [1] is -18.6 kcal/mol. Further, the Tm in data set [2] is 34.3 °C.

Consider GACATCGCGAAAGCGGTC (((..(((....)))))), for which the folding enthalpy in data set [1] is -11.6 kcal/mol. For the same sequence, the Tm in data set [2] came to 34.8 °C.

In the case of GACATCGGAAACGACGTC (((.(((....))).))), the folding enthalpy in data set [1] is -28 kcal/mol. For the same sequence, the Tm in data set [2] was determined as 43.3 °C.

As to GACATGCGAAAGCAGGTC (((.(((....))).))), the folding enthalpy in data set [1] was -29.8 kcal/mol. In data set [2], the Tm is 65.7 °C.

With GACATGGGAAACTATGTC (((((.(....).))))), the folding enthalpy in data set [1] was -27.6 kcal/mol. Besides, the Tm in data set [2] was found to be 44.4 °C.

For the sequence GACATTACGAAAGTAGTC (((..(((....)))))), the folding enthalpy in data set [1] was -14.8 kcal/mol. Besides, the Tm in data set [2] stood at 27.4 °C.

With GACATTGGAAACAGTGTC ((((.((....)).)))), the folding enthalpy in data set [1] is -33.1 kcal/mol. For the same sequence, the Tm in data set [2] was 42.6 °C.

As for GACCAAGGAAACTTGATC ((.((((....)))).)), in data set [1], the folding enthalpy is -16.8 kcal/mol. Besides, the Tm in data set [2] was 28.8 °C.

For the sequence GACCACCCGAAAGGGGTC (((..(((....)))))), the folding enthalpy in data set [1] was -13.1 kcal/mol. For the same sequence, in data set [2], the Tm was 46.5 °C.

Consider GACCACGAAAGTGCAGTC ((((((....)))..))), for which the folding enthalpy in data set [1] was -17.5 kcal/mol. In addition, in data set [2], the Tm turned out to be 36.6 °C.

In the case of GACCACGGAAACGCGGTC ((((.((....)).)))), in data set [1], the folding enthalpy was -49 kcal/mol. Besides, the Tm in data set [2] was 53.2 °C.

With GACCACGGAAACGTGGCC (.(((((....))))).), the folding enthalpy in data set [1] is -13.3 kcal/mol. Further, the Tm in data set [2] came out at 49.9 °C.

Turning to GACCAGAAATGGTC (((((....))))), the folding enthalpy in data set [1] is -33.2 kcal/mol. Moreover, in data set [2], the Tm came out at 51.2 °C.

As to GACCAGCGAAAGCTAGTC (((.(((....))).))), the folding enthalpy in data set [1] was -23.1 kcal/mol. For the same sequence, the Tm in data set [2] is 44.8 °C.

For the sequence GACCAGGGAAACCTGACC (..((((....))))..), the folding enthalpy in data set [1] was -10 kcal/mol. For the same sequence, the Tm in data set [2] came out at 30.1 °C.

As for GACCCAGAAATGGGTC ((((((....)))))), the folding enthalpy in data set [1] is -35.3 kcal/mol. Besides, in data set [2], the Tm turned out to be 64 °C.

GACCCAGGAAACTGAGTC (((.(((....))).))): the folding enthalpy in data set [1] was -30 kcal/mol. In addition, the Tm in data set [2] was found to be 37.9 °C.

For GACCCAGGAAACTGGATC ((.((((....)))).)), the folding enthalpy in data set [1] was -17.9 kcal/mol. Further, the Tm in data set [2] is 38.8 °C.

For the sequence GACCCCACGAAAGTGGTC (((..(((....)))))), the folding enthalpy in data set [1] is -8.51 kcal/mol. For the same sequence, the Tm in data set [2] came out at 28.9 °C.

As to GACCCCCCGAAAGGGGTC (((..(((....)))))), the folding enthalpy in data set [1] is -15.2 kcal/mol. In data set [2], the Tm is 57.2 °C.
